Reference: ChEMBL document CHEMBL4007381, “Synthesis, X-ray crystal structure and anti-tumor activity of calix[n]arene polyhydroxyamine derivatives” (Eur J Med Chem, 2016)
Active and inactive are the calls of the source. The calls are words filed in the database; no cut-off is given here.

Assays:
[1] = tested on: A549; assay: Cytotoxicity against human A549 cells assessed as reduction in cell viability at 10 uM measured after 72 hrs by SRB assay relative to control; type: functional; conditions: A549, 72 h, read-out: GI
In short: (§1)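 Adherent cells were seeded at 1-5 × 10⁴/well and grown 24 h at 37 °C in 5% CO₂. They were treated at a single 10 µM concentration for 72 h in triplicate wells. Read-out was SRB staining after TCA fixation, with dye dissolved in Tris base and OD read at 565 nm. Viability was expressed relative to control.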

[2] = tested on: MDA-MB-231; assay: Cytotoxicity against human MDA-MB-231 cells assessed as reduction in cell viability at 10 uM measured after 72 hrs by SRB assay relative to control; type: functional; conditions: MDA-MB-231, 72 h, read-out: GI; in short: as §1
[3] = tested on: SW1990; assay: Cytotoxicity against human SW1990 cells assessed as reduction in cell viability at 10 uM measured after 72 hrs by SRB assay relative to control; type: functional; conditions: SW1990, 72 h, read-out: GI; in short: as §1
[4] = tested on: Raji; assay: Cytotoxicity against human Raji cells assessed as reduction in cell viability at 10 uM measured after 72 hrs by MTT assay relative to control; type: functional; conditions: read-out: GI
In short: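 Raji suspension cells were seeded at 1-5 × 10⁴/well and grown 24 h. They were treated at 10 µM for 72 h in triplicate wells. Read-out was MTT for 4 h, then solubilization in HCl/isopropanol/SDS overnight and OD at 550 nm, relative to control.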

[5] = tested on: HeLa; assay: Cytotoxicity against human HeLa cells assessed as reduction in cell viability at 10 uM measured after 72 hrs by SRB assay relative to control; type: functional; conditions: read-out: GI; in short: as §1
[6] = tested on: SK-OV-3; assay: Cytotoxicity against human SKOV3 cells assessed as reduction in cell viability at 10 uM measured after 72 hrs by SRB assay relative to control; type: functional; conditions: SK-OV-3, 72 h, read-out: GI; in short: as §1
[7] = tested on: Raji; assay: Cytotoxicity against human Raji cells assessed as reduction in cell viability measured after 72 hrs by MTT assay; type: functional, cell-based
In short: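 Raji suspension cells (RPMI 1640, 10% FBS) were seeded at 1-5 × 10⁴/well and grown 24 h at 37 °C in 5% CO₂. They were exposed to 10 concentrations for 72 h in triplicate wells. MTT was added for 4 h, then HCl/isopropanol/SDS was added overnight, and OD was read at 550 nm. Data are means of ≥3 independent experiments, relative to vehicle, with apparent IC50 taken from the dose-response curves.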

[8] = tested on: HeLa; assay: Cytotoxicity against human HeLa cells assessed as reduction in cell viability measured after 72 hrs by SRB assay; type: functional, cell-based
In short: (§2)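 Adherent cells in log phase were seeded at 1-5 × 10⁴/well and grown 24 h at 37 °C in 5% CO₂. They were exposed to 10 concentrations for 72 h, three wells each, then fixed with TCA and stained with SRB. Bound dye was dissolved in Tris base and read at OD 565 nm. Survival was expressed relative to vehicle (100%). Means came from ≥3 independent experiments, and apparent IC50 was read from the dose-response curves.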

[9] = tested on: SW1990; assay: Cytotoxicity against human SW1990 cells assessed as reduction in cell viability measured after 72 hrs by SRB assay; type: functional, cell-based; conditions: SW1990, 72 h; in short: as §2
[10] = tested on: MDA-MB-231; assay: Cytotoxicity against human MDA-MB-231 cells assessed as reduction in cell viability measured after 72 hrs by SRB assay; type: functional, cell-based; conditions: MDA-MB-231, 72 h; in short: as §2
[11] = tested on: SK-OV-3; assay: Cell cycle arrest in human SKOV3 cells assessed as decrease in accumulation at G2/M phase at 3 uM measured after 48 hrs by propidium iodide staining-based FACS analysis; type: functional
[12] = tested on: SK-OV-3; assay: Induction of apoptosis in human SKOV3 cells assessed as upregulation of caspase3 expression at 3 uM measured after 24 to 48 hrs by Hoechst-33342 staining-based immunofluorescent analysis relative to DMSO-control; type: functional, cell-based
In short: (§3)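 SKOV3 cells in 24-well plates were given 3 µM compound or DMSO. They were fixed with 4% paraformaldehyde for 20 min, permeabilized with 0.3% Triton X-100 for 10 min and blocked with sheep serum. Primary antibody (caspase-3, p53, Bcl-2 or Bax) was applied overnight at 4 °C, then fluorescein-conjugated secondary for 1 h and Hoechst 33342 for 15 min. Slides were imaged by fluorescence microscopy.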

[13] = tested on: SK-OV-3; assay: Induction of apoptosis in human SKOV3 cells assessed as upregulation of p53 expression at 3 uM measured after 24 to 48 hrs by Hoechst-33342 staining-based immunofluorescent analysis relative to DMSO-control; type: functional, cell-based; in short: as §3
[14] = tested on: SK-OV-3; assay: Cytotoxicity against human SKOV3 cells assessed as reduction in cell viability measured after 72 hrs by SRB assay; type: functional, cell-based; conditions: SK-OV-3, 72 h; in short: as §2
[15] = tested on: SK-OV-3; assay: Cell cycle arrest in human SKOV3 cells assessed as accumulation at G0/G1 phase at 3 uM measured after 48 hrs by propidium iodide staining-based FACS analysis (reference value: 49.47 +/- 1.91%); type: functional
[16] = tested on: SK-OV-3; assay: Induction of apoptosis in human SKOV3 cells assessed as effect on Bax expression at 3 uM measured after 24 to 48 hrs by Hoechst-33342 staining-based immunofluorescent analysis relative to DMSO-control; type: functional, cell-based; in short: as §3
[17] = tested on: SK-OV-3; assay: Cell cycle arrest in human SKOV3 cells assessed as accumulation at S phase at 3 uM measured after 48 hrs by propidium iodide staining-based FACS analysis(reference value: 37.31 +/- 3.48%); type: functional
[18] = tested on: A549; assay: Cytotoxicity against human A549 cells assessed as reduction in cell viability measured after 72 hrs by SRB assay; type: functional, cell-based; conditions: A549, 72 h; in short: as §2
[19] = tested on: SK-OV-3; assay: Induction of apoptosis in human SKOV3 cells assessed as downregulation of Bcl2 expression at 3 uM measured after 24 to 48 hrs by Hoechst-33342 staining-based immunofluorescent analysis relative to DMSO-control; type: functional, cell-based; in short: as §3
[20] = tested on: SK-OV-3; assay: Cell cycle arrest in human SKOV3 cells assessed as accumulation at G0/G1 phase at 10 uM measured after 48 hrs by propidium iodide staining-based FACS analysis; type: functional
[21] = tested on: SK-OV-3; assay: Cell cycle arrest in human SKOV3 cells assessed as decrease in accumulation at G2/M phase at 10 uM measured after 48 hrs by propidium iodide staining-based FACS analysis; type: functional
[22] = tested on: SK-OV-3; assay: Cell cycle arrest in human SKOV3 cells assessed as decrease in accumulation at S phase at 10 uM measured after 48 hrs by propidium iodide staining-based FACS analysis; type: functional

SMILES	inhibition of growth at 10 µM [1]	inhibition of growth at 10 µM [2]	inhibition of growth at 10 µM [3]	inhibition of growth at 10 µM [4]	inhibition of growth at 10 µM [5]	inhibition of growth at 10 µM [6]	other results
CC(C)(C)c1cc2c(OCC(=O)NCCO)c(c1)Cc1cc(C(C)(C)C)cc(c1OCC(=O)NCCO)Cc1cc(C(C)(C)C)cc(c1OCC(=O)NCCO)Cc1cc(C(C)(C)C)cc(c1OCC(=O)NCCO)Cc1cc(C(C)(C)C)cc(c1OCC(=O)NCCO)Cc1cc(C(C)(C)C)cc(c1OCC(=O)NCCO)Cc1cc(C(C)(C)C)cc(c1OCC(=O)NCCO)Cc1cc(C(C)(C)C)cc(c1OCC(=O)NCCO)C2	8%	12%	5%	24%	23%	26%	
CC(C)(C)c1cc2c(OCC(=O)N(CCO)CCO)c(c1)Cc1cc(C(C)(C)C)cc(c1OCC(=O)N(CCO)CCO)Cc1cc(C(C)(C)C)cc(c1OCC(=O)N(CCO)CCO)Cc1cc(C(C)(C)C)cc(c1OCC(=O)N(CCO)CCO)Cc1cc(C(C)(C)C)cc(c1OCC(=O)N(CCO)CCO)Cc1cc(C(C)(C)C)cc(c1OCC(=O)N(CCO)CCO)Cc1cc(C(C)(C)C)cc(c1OCC(=O)N(CCO)CCO)Cc1cc(C(C)(C)C)cc(c1OCC(=O)N(CCO)CCO)C2	0%	11%	5%	11%	10%	25%	
O=C(COc1c2cccc1Cc1cccc(c1OCC(=O)N(CCO)CCO)Cc1cccc(c1OCC(=O)N(CCO)CCO)Cc1cccc(c1OCC(=O)N(CCO)CCO)Cc1cccc(c1OCC(=O)N(CCO)CCO)Cc1cccc(c1OCC(=O)N(CCO)CCO)C2)N(CCO)CCO	5%	22%	0%	6%	9%	19%	
CC(C)(C)c1cc2c(O)c(c1)Cc1cc(C(C)(C)C)cc(c1OCC(=O)N(CCO)CCO)Cc1cc(C(C)(C)C)cc(c1O)Cc1cc(C(C)(C)C)cc(c1OCC(=O)N(CCO)CCO)C2	16%	95%	59%	77%	95%	42%	IC50 [7]: 11.2 µM; IC50 [8]: 8.1 µM; IC50 [9]: 11.3 µM; IC50 [10]: 5.2 µM
CC(C)(C)c1cc2c(OCC(=O)N(CCO)CCO)c(c1)Cc1cc(C(C)(C)C)cc(c1OCC(=O)N(CCO)CCO)Cc1cc(C(C)(C)C)cc(c1OCC(=O)N(CCO)CCO)Cc1cc(C(C)(C)C)cc(c1OCC(=O)N(CCO)CCO)Cc1cc(C(C)(C)C)cc(c1OCC(=O)N(CCO)CCO)Cc1cc(C(C)(C)C)cc(c1OCC(=O)N(CCO)CCO)C2	0%	0%	26%	14%	0%	26%	
CC(C)(C)c1cc2c(OCC(=O)NCCO)c(c1)Cc1cc(C(C)(C)C)cc(c1OCC(=O)NCCO)Cc1cc(C(C)(C)C)cc(c1OCC(=O)NCCO)Cc1cc(C(C)(C)C)cc(c1OCC(=O)NCCO)Cc1cc(C(C)(C)C)cc(c1OCC(=O)NCCO)Cc1cc(C(C)(C)C)cc(c1OCC(=O)NCCO)C2	7%	12%	4%	38%	40%	24%	
O=C(COc1c2cccc1Cc1cccc(c1OCC(=O)NCCO)Cc1cccc(c1OCC(=O)NCCO)Cc1cccc(c1OCC(=O)NCCO)Cc1cccc(c1OCC(=O)NCCO)Cc1cccc(c1OCC(=O)NCCO)Cc1cccc(c1OCC(=O)NCCO)Cc1cccc(c1OCC(=O)NCCO)C2)NCCO	2%	27%	4%	7%	32%	1%	
O=C(COc1c2cccc1Cc1cccc(c1OCC(=O)NCCO)Cc1cccc(c1OCC(=O)NCCO)Cc1cccc(c1OCC(=O)NCCO)Cc1cccc(c1OCC(=O)NCCO)Cc1cccc(c1OCC(=O)NCCO)C2)NCCO	7%	4%	3%	18%	6%	10%	
CC(C)(C)c1cc2c(O)c(c1)Cc1cc(C(C)(C)C)cc(c1OCC(=O)NCCO)Cc1cc(C(C)(C)C)cc(c1O)Cc1cc(C(C)(C)C)cc(c1OCC(=O)NCCO)C2	89%	99%	95%	100%	100%	97%	IC50 [7]: 5 µM; Activity [11]: Active; IC50 [8]: 2.7 µM; Activity [12]: Active; Activity [13]: Active; IC50 [14]: 2.8 µM; Activity [15]: 64.25%; Activity [16]: inactive; Activity [17]: 24.19%; IC50 [9]: 4.3 µM; IC50 [18]: 4 µM; IC50 [10]: 5.3 µM; Activity [19]: Active
O=C(COc1c2cccc1Cc1cccc(c1OCC(=O)N(CCO)CCO)Cc1cccc(c1OCC(=O)N(CCO)CCO)Cc1cccc(c1OCC(=O)N(CCO)CCO)Cc1cccc(c1OCC(=O)N(CCO)CCO)Cc1cccc(c1OCC(=O)N(CCO)CCO)Cc1cccc(c1OCC(=O)N(CCO)CCO)Cc1cccc(c1OCC(=O)N(CCO)CCO)C2)N(CCO)CCO	6%	13%	2%	11%	18%	25%	
O=C(COc1c2cccc1Cc1cccc(c1O)Cc1cccc(c1OCC(=O)NCCO)Cc1cccc(c1O)C2)NCCO	13%	57%	10%	29%	46%	86%	Activity [20]: Active; IC50 [14]: 2.3 µM; Activity [21]: Active; Activity [22]: Active; IC50 [10]: 1.6 µM
O=C(COc1c2cccc1Cc1cccc(c1O)Cc1cccc(c1OCC(=O)N(CCO)CCO)Cc1cccc(c1O)C2)N(CCO)CCO	7%	22%	4%	34%	38%	34%	
